According to ChEMBL document CHEMBL4028872, “Structure-Activity Relationship, Pharmacological Characterization, and Molecular Modeling of Noncompetitive Inhibitors of the Betaine/γ-Aminobutyric Acid Transporter 1 (BGT1)” (J Med Chem, 2017):
Values after ≈ are worked out from the molar mass of the structure shown.

Columns and labels:
[1] = Solubility of compound in pH 7.4 phosphate buffer after 24 hrs by HPLC-UV method; type: physicochemical
[2] = target: T1, Sodium- and chloride-dependent GABA transporter 1 (Mus musculus, UniProt P31648); assay: Inhibition of mouse GAT1 expressed in HEK293 cells assessed as reduction in [3H]GABA uptake after 3 mins by scintillation counting method; type: cell-based
Procedure, shortened: (§1)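 HEK293 lines stably expressing a single mouse GAT subtype, kept under blasticidin-S (5 µg/mL) selection. Cells were assayed about 24 h after plating with 30 nM [3H]GABA plus varying compound concentrations for 3 min at 37 °C in HBSS buffered with 20 mM HEPES (1 mM CaCl2, 1 mM MgCl2, pH 7.4). Cells were washed ice-cold and radioactivity counted. IC50 came from sigmoidal variable-slope fits.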

[3] = target: T2, GABA transporter 2 (Mus musculus, UniProt P31651); assay: Inhibition of mouse BGT1 expressed in HEK293 cells assessed as reduction in [3H]GABA uptake after 3 mins by scintillation counting method; type: cell-based; procedure, shortened: as §1
T2 sequence (P31651 whole entry): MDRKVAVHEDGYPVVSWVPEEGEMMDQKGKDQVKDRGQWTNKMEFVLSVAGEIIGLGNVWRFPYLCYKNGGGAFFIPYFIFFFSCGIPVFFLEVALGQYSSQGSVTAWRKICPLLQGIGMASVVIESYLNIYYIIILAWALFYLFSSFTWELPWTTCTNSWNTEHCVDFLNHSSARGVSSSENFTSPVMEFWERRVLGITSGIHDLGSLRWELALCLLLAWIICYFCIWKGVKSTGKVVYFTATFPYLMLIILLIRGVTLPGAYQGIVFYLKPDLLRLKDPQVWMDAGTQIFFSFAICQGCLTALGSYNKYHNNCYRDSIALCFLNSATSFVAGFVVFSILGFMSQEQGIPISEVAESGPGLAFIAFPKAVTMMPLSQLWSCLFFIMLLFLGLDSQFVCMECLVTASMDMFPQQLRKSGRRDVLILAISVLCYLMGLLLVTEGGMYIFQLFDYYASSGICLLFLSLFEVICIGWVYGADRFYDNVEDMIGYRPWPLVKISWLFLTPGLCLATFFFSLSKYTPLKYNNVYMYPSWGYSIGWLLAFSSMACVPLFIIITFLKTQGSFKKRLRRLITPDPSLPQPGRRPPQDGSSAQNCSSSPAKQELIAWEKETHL

[4] = target: T3, GABA transporter 3 (Mus musculus, UniProt P31649); assay: Inhibition of mouse GAT2 expressed in HEK293 cells assessed as reduction in [3H]GABA uptake after 3 mins by scintillation counting method; type: cell-based
T3 sequence (P31649 whole entry): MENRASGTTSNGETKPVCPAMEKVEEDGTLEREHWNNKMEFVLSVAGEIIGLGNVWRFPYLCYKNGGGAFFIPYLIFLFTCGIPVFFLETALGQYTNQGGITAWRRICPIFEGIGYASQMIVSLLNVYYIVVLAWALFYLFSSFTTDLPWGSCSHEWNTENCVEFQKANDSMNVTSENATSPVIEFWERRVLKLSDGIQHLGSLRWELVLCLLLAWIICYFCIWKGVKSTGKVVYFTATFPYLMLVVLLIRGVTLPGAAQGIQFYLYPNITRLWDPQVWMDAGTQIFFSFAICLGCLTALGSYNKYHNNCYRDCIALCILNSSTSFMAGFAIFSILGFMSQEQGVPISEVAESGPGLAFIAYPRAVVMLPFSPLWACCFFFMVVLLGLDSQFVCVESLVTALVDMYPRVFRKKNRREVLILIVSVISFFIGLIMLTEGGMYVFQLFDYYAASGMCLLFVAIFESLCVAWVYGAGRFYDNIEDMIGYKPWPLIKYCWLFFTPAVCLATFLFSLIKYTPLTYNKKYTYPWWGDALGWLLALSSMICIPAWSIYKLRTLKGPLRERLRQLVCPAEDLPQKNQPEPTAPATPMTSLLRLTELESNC
Procedure, shortened: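 HEK293 cells stably expressing mouse GAT2 were kept under blasticidin-S (5 µg/mL) selection. Ice-cold washes preceded scintillation counting. IC50 came from a variable-slope sigmoidal fit.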

[5] = target: T1, Sodium- and chloride-dependent GABA transporter 1; assay: Inhibition of mouse GAT1 expressed in hamster BHK cells assessed as reduction in [3H]GABA uptake after 3 mins by scintillation counting method; type: cell-based; conditions: read-out: Ki(app)
[6] = target: T3, GABA transporter 3; assay: Inhibition of mouse GAT2 expressed in hamster BHK cells assessed as reduction in [3H]GABA uptake after 3 mins by scintillation counting method; type: cell-based; conditions: read-out: Ki(app)
[7] = target: T2, GABA transporter 2; assay: Inhibition of mouse BGT1 expressed in hamster BHK cells assessed as reduction in [3H]GABA uptake after 3 mins by scintillation counting method; type: cell-based; conditions: read-out: Ki(app)
[8] = target: Sodium- and chloride-dependent GABA transporter 3 (Homo sapiens, UniProt P48066, L314Q); assay: Inhibition of human GAT3 L314Q mutant expresses in tsA201 cells assessed as reduction in [3H]GABA uptake after 3 mins by scintillation counting method; type: cell-based
Procedure, shortened: (§2)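 Site-directed mutant transporters transiently transfected (PolyFect) into tsA201 cells, plated and used about 24 h later. Cells were washed with HBSS containing 20 mM HEPES, 1 mM CaCl2 and 1 mM MgCl2, pH 7.4. Uptake of 30 nM [3H]GABA was run with varied inhibitor concentrations for 3 min at 37 °C, then three ice-cold washes and scintillation counting. IC50 was taken from variable-slope sigmoidal fits. Triplicates, at least three independent experiments.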

[9] = target: Sodium- and chloride-dependent GABA transporter 3 (Homo sapiens, UniProt P48066, S468Y); assay: Inhibition of human GAT3 S468Y mutant expresses in tsA201 cells assessed as reduction in [3H]GABA uptake after 3 mins by scintillation counting method; type: cell-based; procedure, shortened: as §2
Sodium- and chloride-dependent GABA transporter 3 (Homo sapiens, UniProt P48066, S468Y), sequence (P48066 whole entry S468Y): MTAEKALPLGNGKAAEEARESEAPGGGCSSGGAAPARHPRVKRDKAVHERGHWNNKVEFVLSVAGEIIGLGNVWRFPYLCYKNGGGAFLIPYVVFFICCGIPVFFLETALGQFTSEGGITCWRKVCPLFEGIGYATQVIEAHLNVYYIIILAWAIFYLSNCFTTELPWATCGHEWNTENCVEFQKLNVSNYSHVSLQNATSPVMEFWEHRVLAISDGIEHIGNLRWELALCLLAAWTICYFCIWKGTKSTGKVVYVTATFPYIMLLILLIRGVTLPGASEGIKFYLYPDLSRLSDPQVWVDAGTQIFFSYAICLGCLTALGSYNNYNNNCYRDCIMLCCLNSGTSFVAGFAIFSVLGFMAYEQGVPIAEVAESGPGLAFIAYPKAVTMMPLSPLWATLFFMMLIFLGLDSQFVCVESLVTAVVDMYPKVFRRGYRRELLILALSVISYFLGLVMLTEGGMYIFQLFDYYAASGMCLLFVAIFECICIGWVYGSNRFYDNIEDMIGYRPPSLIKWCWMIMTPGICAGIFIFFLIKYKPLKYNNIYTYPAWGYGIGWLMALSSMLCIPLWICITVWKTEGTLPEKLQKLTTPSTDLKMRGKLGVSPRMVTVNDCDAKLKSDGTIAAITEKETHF

Sodium- and chloride-dependent GABA transporter 3 (Homo sapiens, UniProt P48066, L314Q), sequence (P48066 whole entry L314Q): as the sequence (P48066 whole entry S468Y) above, with L314Q, Y468S counted along it

| IC50 [8] [µM] | IC50 [9] [µM] | Compound | solubility at 24 h [1] [µg/mL] | IC50 [2] [µM] | IC50 ([3]; read-out: IC50) [µM] | IC50 [4] [µM] | Ki [5] [µM] | Ki [6] [µM] | Ki [7] [µM] | IC50 [3] [µM] |
| --- | --- | --- | --- | --- | --- | --- | --- | --- | --- | --- |
|  |  | COc1cccc(CN2CCC(NC(=O)c3ccc(Cl)nc3Cl)CC2)c1 | 240 (≈ 609 µM) | > 300 | 115 | > 300 |  |  |  |  |
|  |  | COc1ccccc1C1(O)CCN(CCCn2c3ccccc3c3ccccc32)CC1 |  |  |  |  | 19 | 41 | 1.4 |  |
|  |  | O=C(NC1CCN(Cc2cccc(C(F)(F)F)c2)CC1)c1ccc(Cl)cc1Cl | 3 (≈ 6.96 µM) | > 1000 | 51 | > 1000 |  |  |  |  |
|  |  | CCOc1cccc(CN2CCC(NC(=O)c3ccc(Cl)nc3Cl)CC2)c1 | 130 (≈ 318 µM) | > 300 | 111 | > 300 |  |  |  | 111 |
|  |  | O=C(NC1CCN(Cc2ccccc2)CC1)c1c(Cl)cc(Cl)cc1Cl | 40 (≈ 101 µM) | > 1000 | 11 | 1700 |  |  |  |  |
| 4 | 1 | NCCCC(=O)O [GAMMA-AMINOBUTYRIC ACID] |  |  |  |  |  |  |  |  |
